Experimental data as given in ChEMBL document CHEMBL1932999, “Increased susceptibility to resveratrol of Helicobacter pylori strains isolated from patients with gastric carcinoma” (2011).

Key:
Helicobacter pylori [1] = experiment: Antibacterial activity against CagA-expressing Helicobacter pylori 10Kb isolated from gastric carcinoma patient after 48 hrs compound exposure followed by incubation on Columbia-blood agar plate for 3 to 5 days; assay type: functional
How it was run: (§1)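 Compound dissolved in water with 4% DMSO, filter-sterilized, and serially twofold diluted in Brucella broth with 10% bovine fetal serum. Inoculum from 48 h microaerobic Brucella agar-BFS cultures, added at approximately 10^6 CFU/mL final. Broth incubated microaerobically at 37 °C for 24 or 48 h, then each dilution subcultured onto Columbia-blood agar. MBC is the lowest concentration with no growth on subculture. Triplicate; mean ± SD.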

Helicobacter pylori [2] = experiment: Antibacterial activity against CagA-expressing Helicobacter pylori 4Cb isolated from gastric carcinoma patient after 48 hrs compound exposure followed by incubation on Columbia-blood agar plate for 3 to 5 days; assay type: functional; how it was run: as §1
Helicobacter pylori [3] = experiment: Bactericidal activity against CagA-deficient Helicobacter pylori G50 isolated from chronic gastritis patient compound exposure followed by incubation on Columbia-blood agar plate for 3 to 5 days; assay type: functional, organism-based; settings: TDE = time-dependent effect
How it was run: (§2)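 Broth microdilution MBC against clinical H. pylori isolates (cagA by PCR; stocks kept frozen in Columbia broth with 20% glycerol). Compound dissolved in water with 4% DMSO, filter-sterilized, double diluted in Brucella broth with 10% fetal bovine serum. Inoculum about 10^6 CFU/mL from 48 h microaerobic Brucella agar-BFS cultures. Plates held microaerobically at 37 °C for 24 and 48 h. Each well was then spotted onto Columbia-blood agar for 3-5 days. MBC is the lowest concentration giving no regrowth. Triplicate, mean ± SD.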

Helicobacter pylori [4] = experiment: Bactericidal activity against CagA-deficient Helicobacter pylori Ba142 isolated from chronic gastritis patient compound exposure followed by incubation on Columbia-blood agar plate for 3 to 5 days; assay type: functional, organism-based; settings: TDE = time-dependent effect; how it was run: as §2
Helicobacter pylori [5] = experiment: Bactericidal activity against CagA-deficient Helicobacter pylori 328 KM isolated from chronic gastritis patient compound exposure followed by incubation on Columbia-blood agar plate for 3 to 5 days; assay type: functional, organism-based; settings: TDE = time-dependent effect; how it was run: as §2
Helicobacter pylori [6] = experiment: Bactericidal activity against CagA-deficient Helicobacter pylori G12 isolated from chronic gastritis patient compound exposure followed by incubation on Columbia-blood agar plate for 3 to 5 days; assay type: functional, organism-based; settings: TDE = time-dependent effect; how it was run: as §2
Helicobacter pylori [7] = experiment: Bactericidal activity against CagA-expressing Helicobacter pylori 328 isolated from chronic gastritis patient compound exposure followed by incubation on Columbia-blood agar plate for 3 to 5 days; assay type: functional, organism-based; settings: TDE = time-dependent effect; how it was run: as §2
Helicobacter pylori [8] = experiment: Bactericidal activity against CagA-expressing Helicobacter pylori Ma01 isolated from chronic gastritis patient compound exposure followed by incubation on Columbia-blood agar plate for 3 to 5 days; assay type: functional, organism-based; settings: TDE = time-dependent effect; how it was run: as §2
Helicobacter pylori [9] = experiment: Bactericidal activity against CagA-expressing Helicobacter pylori G39 isolated from chronic gastritis patient compound exposure followed by incubation on Columbia-blood agar plate for 3 to 5 days; assay type: functional, organism-based; settings: TDE = time-dependent effect; how it was run: as §2
Helicobacter pylori [10] = experiment: Antibacterial activity against CagA-expressing Helicobacter pylori 1C1 isolated from gastric carcinoma patient after 24 hrs compound exposure followed by incubation on Columbia-blood agar plate for 3 to 5 days; assay type: functional; how it was run: as §1
Helicobacter pylori [11] = experiment: Antibacterial activity against CagA-expressing Helicobacter pylori 2Ca isolated from gastric carcinoma patient after 24 hrs compound exposure followed by incubation on Columbia-blood agar plate for 3 to 5 days; assay type: functional; how it was run: as §1
Helicobacter pylori [12] = experiment: Antibacterial activity against CagA-deficient Helicobacter pylori G50 isolated from chronic gastritis patient after 48 hrs compound exposure followed by incubation on Columbia-blood agar plate for 3 to 5 days; assay type: functional; how it was run: as §1
Helicobacter pylori [13] = experiment: Antibacterial activity against CagA-deficient Helicobacter pylori G21b isolated from chronic gastritis patient after 48 hrs compound exposure followed by incubation on Columbia-blood agar plate for 3 to 5 days; assay type: functional; how it was run: as §1
Helicobacter pylori [14] = experiment: Antibacterial activity against CagA-deficient Helicobacter pylori G104 isolated from chronic gastritis patient after 48 hrs compound exposure followed by incubation on Columbia-blood agar plate for 3 to 5 days; assay type: functional; how it was run: as §1
Helicobacter pylori [15] = experiment: Antibacterial activity against CagA-deficient Helicobacter pylori NS23 isolated from chronic gastritis patient after 48 hrs compound exposure followed by incubation on Columbia-blood agar plate for 3 to 5 days; assay type: functional; how it was run: as §1
Helicobacter pylori [16] = experiment: Antibacterial activity against CagA-deficient Helicobacter pylori 328 KM isolated from chronic gastritis patient after 48 hrs compound exposure followed by incubation on Columbia-blood agar plate for 3 to 5 days; assay type: functional; how it was run: as §1
Helicobacter pylori [17] = experiment: Antibacterial activity against CagA-expressing Helicobacter pylori MDO21 isolated from chronic gastritis patient after 48 hrs compound exposure followed by incubation on Columbia-blood agar plate for 3 to 5 days; assay type: functional; how it was run: as §1
Helicobacter pylori [18] = experiment: Antibacterial activity against CagA-expressing Helicobacter pylori MD6 isolated from chronic gastritis patient after 48 hrs compound exposure followed by incubation on Columbia-blood agar plate for 3 to 5 days; assay type: functional; how it was run: as §1
Helicobacter pylori [19] = experiment: Antibacterial activity against CagA-expressing Helicobacter pylori G39 isolated from chronic gastritis patient after 48 hrs compound exposure followed by incubation on Columbia-blood agar plate for 3 to 5 days; assay type: functional; how it was run: as §1
Helicobacter pylori [20] = experiment: Antibacterial activity against CagA-expressing Helicobacter pylori 18K7 isolated from gastric carcinoma patient after 48 hrs compound exposure followed by incubation on Columbia-blood agar plate for 3 to 5 days; assay type: functional; how it was run: as §1
Helicobacter pylori [21] = experiment: Antibacterial activity against CagA-deficient Helicobacter pylori G50 isolated from chronic gastritis patient after 24 hrs compound exposure followed by incubation on Columbia-blood agar plate for 3 to 5 days; assay type: functional; how it was run: as §1
Helicobacter pylori [22] = experiment: Antibacterial activity against CagA-deficient Helicobacter pylori 328 KM isolated from chronic gastritis patient after 24 hrs compound exposure followed by incubation on Columbia-blood agar plate for 3 to 5 days; assay type: functional; how it was run: as §1
Helicobacter pylori [23] = experiment: Antibacterial activity against CagA-deficient Helicobacter pylori G204 isolated from chronic gastritis patient after 24 hrs compound exposure followed by incubation on Columbia-blood agar plate for 3 to 5 days; assay type: functional; how it was run: as §1
Helicobacter pylori [24] = experiment: Antibacterial activity against CagA-expressing Helicobacter pylori MDO21 isolated from chronic gastritis patient after 24 hrs compound exposure followed by incubation on Columbia-blood agar plate for 3 to 5 days; assay type: functional; how it was run: as §1
Helicobacter pylori [25] = experiment: Antibacterial activity against CagA-expressing Helicobacter pylori MD6 isolated from chronic gastritis patient after 24 hrs compound exposure followed by incubation on Columbia-blood agar plate for 3 to 5 days; assay type: functional; how it was run: as §1
Helicobacter pylori [26] = experiment: Antibacterial activity against CagA-expressing Helicobacter pylori 328 isolated from chronic gastritis patient after 24 hrs compound exposure followed by incubation on Columbia-blood agar plate for 3 to 5 days; assay type: functional; how it was run: as §1
Helicobacter pylori [27] = experiment: Antibacterial activity against CagA-expressing Helicobacter pylori Ma01 isolated from chronic gastritis patient after 24 hrs compound exposure followed by incubation on Columbia-blood agar plate for 3 to 5 days; assay type: functional; how it was run: as §1
Helicobacter pylori [28] = experiment: Antibacterial activity against CagA-expressing Helicobacter pylori SI10 isolated from chronic gastritis patient after 24 hrs compound exposure followed by incubation on Columbia-blood agar plate for 3 to 5 days; assay type: functional; how it was run: as §2
Helicobacter pylori [29] = experiment: Antibacterial activity against CagA-expressing Helicobacter pylori 18K7 isolated from gastric carcinoma patient after 24 hrs compound exposure followed by incubation on Columbia-blood agar plate for 3 to 5 days; assay type: functional; how it was run: as §1
Helicobacter pylori [30] = experiment: Antibacterial activity against CagA-expressing Helicobacter pylori 10Kb isolated from gastric carcinoma patient after 24 hrs compound exposure followed by incubation on Columbia-blood agar plate for 3 to 5 days; assay type: functional; how it was run: as §1
Helicobacter pylori [31] = experiment: Antibacterial activity against CagA-expressing Helicobacter pylori 17C7 isolated from gastric carcinoma patient after 24 hrs compound exposure followed by incubation on Columbia-blood agar plate for 3 to 5 days; assay type: functional; how it was run: as §1
Helicobacter pylori [32] = experiment: Antibacterial activity against CagA-expressing Helicobacter pylori 18C7 isolated from gastric carcinoma patient after 24 hrs compound exposure followed by incubation on Columbia-blood agar plate for 3 to 5 days; assay type: functional; how it was run: as §1
Helicobacter pylori [33] = experiment: Antibacterial activity against CagA-expressing Helicobacter pylori 4Cb isolated from gastric carcinoma patient after 24 hrs compound exposure followed by incubation on Columbia-blood agar plate for 3 to 5 days; assay type: functional; how it was run: as §1

Oc1ccc(/C=C/c2cc(O)cc(O)c2)cc1 [RESVERATROL]
295 µg/mL: MBC (Helicobacter pylori [12]) | MBC (Helicobacter pylori [13]) | MBC (Helicobacter pylori [14]) | MBC (Helicobacter pylori [17]) | MBC (Helicobacter pylori [18]) | MBC (Helicobacter pylori [21]) | MBC (Helicobacter pylori [24]) | MBC (Helicobacter pylori [26])
320 µg/mL: MBC (Helicobacter pylori [19])
147 µg/mL: MBC (Helicobacter pylori [1]) | MBC (Helicobacter pylori [2]) | MBC (Helicobacter pylori [15]) | MBC (Helicobacter pylori [16]) | MBC (Helicobacter pylori [20]) | MBC (Helicobacter pylori [22]) | MBC (Helicobacter pylori [29]) | MBC (Helicobacter pylori [30]) | MBC (Helicobacter pylori [33])
active: Activity (Helicobacter pylori [3]) tde | Activity (Helicobacter pylori [4]) tde | Activity (Helicobacter pylori [5]) tde | Activity (Helicobacter pylori [6]) tde | Activity (Helicobacter pylori [7]) tde | Activity (Helicobacter pylori [8]) tde | Activity (Helicobacter pylori [9]) tde
37 µg/mL: MBC (Helicobacter pylori [31]) | MBC (Helicobacter pylori [32])
589 µg/mL: MBC (Helicobacter pylori [25]) | MBC (Helicobacter pylori [27]) | MBC (Helicobacter pylori [28])
160 µg/mL: MBC (Helicobacter pylori [11])
80 µg/mL: MBC (Helicobacter pylori [10])
648 µg/mL: MBC (Helicobacter pylori [23])
